# Compound activity (PubChem)
# HSF1 activator: increases HSF-1 driven luciferase reporter signal. NIH3T3-HGL HSF-1 luciferase reporter, MG132, 8 h; 100% = twice DMSO control signal. activation, % at 9 µM. 1.7% of 300,000 active. AID 504408;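 active = mean replicate activation of at least 50% with a set share of replicates each reaching 50%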;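 also: 0% = median of the neutral control wells and 100% = twice that signal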
# Hsp70 activator: switches on Hsp70 transcription. HeLa Hsp70 promoter luciferase reporter, luminescence; scaled: vehicle 0, proteasome-inhibitor control 100%. activation, % at 10 µM. 0.04% of 200,000 active. AID 1203;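 active = activation above the mean across all tested compounds plus 3 SD, cutoff set per campaign, cut at about 5.5% in these data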;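 also: 100% = MG132 at 30 µM as the positive control and 0% = DMSO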
# Tb hexokinase: blocks Trypanosoma brucei hexokinase 1 activity | 0.11% of 220,000 active | inhibition, % at 10 µM | recombinant TbHK1, G6PDH-coupled NADH A340;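 active = inhibition of 50% or more in the single-dose primary screen; inactive = inhibition below 50%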
# HKDC1 inh: HKDC1 (human) hexokinase inhibition. recombinant HKDC1, G6PDH/diaphorase resazurin coupled fluorescence. inhibition, % at 20 µM. 0.16% of 340,000 active. AID 493160;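 active = inhibition above about 35% when tested at 20 µM, limit read from the data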;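 also: plate controls were DMSO wells with enzyme for no effect and DMSO wells lacking enzyme for full effect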
#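 Assay system – recombinant HKDC1 (HK5) hexokinase enzyme, produced in-house · Input – HKDC1 at 5 µg/mL · Reagent – glucose plus 1 mM ATP as hexokinase substrates · Timing – 90 min reaction incubation at room temperature, dark · Measured by – G6PDH/diaphorase-coupled fluorescence, 1 mM NADP, 100 µM resazurin, 525/613 nm · Benchmarks – DMSO-enzyme wells negative, buffer-substituted wells positive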
# HSF1 inhib: HSF1 inhibition; NIH3T3-HGL HSE-luciferase, MG132-induced, luminescence 8 h; active compounds read low; activity change, negative = inhibition, % at 7.5 µM (by protocol); 0.77% of 300,000 active;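 active = more than half of replicate wells show activity change below -50%, luminescence cut by over half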;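 also: luciferase reports HSF-1 transcriptional activity via heat shock element; 0% = median of DMSO wells and -100% = zero luminescence signal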
# HSP90 inh: inhibitors of HSP90 luciferase refolding in rabbit reticulocyte lysate. inhibition, % at 5.6 µM. luciferase refolding luminescence, 3 h. 0.91% of 290,000 active. AID 1789;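 active = inhibition above the screen-wide mean plus 3 SD, computed separately per campaign, cut at about 16% in these data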;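 also: 0% = DMSO wells and 100% = 60 µM geldanamycin wells; inhibitors lower the luminescence because luciferase stays unfolded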
# HSP90 confirm: HSP90 inhibition, confirmation assay | shares compounds with HSP90 inh | rabbit reticulocyte lysate, luciferase refolding luminescence, 3 h | inhibition, % at 5.9 µM | 64% of 2,300 active; in the data active = inhibition above about 18%;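 also: 0% = vehicle wells and 100% = reference inhibitor wells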
# luciferase ctr: firefly luciferase inhibition, HSP90 counter-screen | shares compounds with HSP90 inh | inhibition, % at 5.9 µM | 48% of 2,300 active | purified native firefly luciferase, luminescence;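 active = inhibition above the mean inhibition of all tested sample wells plus 3 SD, cut at about 10% in these data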;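 also: 0% = DMSO with luciferase and 100% = wells lacking luciferase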
# Target sequence (P08659 whole entry, looked up): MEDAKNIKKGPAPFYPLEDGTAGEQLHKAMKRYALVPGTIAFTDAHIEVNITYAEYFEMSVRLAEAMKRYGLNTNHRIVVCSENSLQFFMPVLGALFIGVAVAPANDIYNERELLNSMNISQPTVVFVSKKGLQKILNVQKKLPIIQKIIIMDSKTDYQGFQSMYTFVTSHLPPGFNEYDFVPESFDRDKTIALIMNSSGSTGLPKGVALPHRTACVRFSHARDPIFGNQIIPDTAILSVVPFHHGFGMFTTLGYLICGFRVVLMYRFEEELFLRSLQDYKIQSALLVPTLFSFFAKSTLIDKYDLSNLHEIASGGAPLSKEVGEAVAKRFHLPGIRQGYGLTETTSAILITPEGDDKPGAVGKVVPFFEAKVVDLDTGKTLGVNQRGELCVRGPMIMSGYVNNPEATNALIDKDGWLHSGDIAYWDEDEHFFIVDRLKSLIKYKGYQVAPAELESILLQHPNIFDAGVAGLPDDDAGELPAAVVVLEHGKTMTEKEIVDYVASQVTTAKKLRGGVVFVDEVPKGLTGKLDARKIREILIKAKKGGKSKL
# Active calls of the source: *; ? = inconclusive; / = no result shown. The list is not random: actives were taken first. Their share in the collection is about 3.1%.
SMILES,HSF1 activator,Hsp70 activator,Tb hexokinase,HKDC1 inh,HSF1 inhib,HSP90 inh,HSP90 confirm,luciferase ctr
O=C(/C(=C(\[O-])c1ccccc1)[n+]1ccc2ccccc2c1)c1ccccc1,4,0,-12,-2,-4,-2,/,/
C[C@H](NC(=O)c1nc[nH]c1C(=O)NCC(=O)OCc1ccccc1)C(=O)OC(C)(C)C,20,/,/,-1,8,62*,-10,-17
COc1cc(/C=N/Nc2ccc(Cl)c(C(=O)O)c2)ccc1OC(=O)c1cccs1,/,0,-5,2,/,21*,61*,-24
COc1ccc(C(=O)c2coc3ccc(O)c(CN4CCCC4)c23)cc1,18,0,5,-2,13,50*,0,-5
C#CCOCCOCCOCCNc1nc(N2CCN(C(=O)[C@H](Cc3cc4ccccc4[nH]3)n3cc([C@@H](N)CC(C)C)nn3)CC2)nc(N2CCN(C(=O)[C@H](Cc3cc4ccccc4[nH]3)n3cc([C@@H](N)CC(C)C)nn3)CC2)n1,-6,0,-8,16,-2,20*,18*,-10
COCCn1c(C)cc(C(=O)COC(=O)c2ccc[nH]c2=O)c1C,-26,0,23,15,-25,31*,45*,54*
COc1ccc(-c2onc3ccc(C(=O)/C=C/N(C)C)cc23)cc1,-30,/,/,7,-25,31*,2,1
CCOc1cc(/C=N/NC(=O)CNc2cccc(C)c2)ccc1OC(=O)c1ccccc1,-5,0,-4,2,-1,0,/,/
COc1cc2cc(C(=O)Nc3ccc4c(c3)OCCO4)[nH]c2cc1OC,-74,/,/,-4,-72*,36*,62*,58*
COc1cccc(-c2nc3ccccc3s2)c1O,90*,0,-16,3,39,17*,38*,32*
CC(C)(C)n1nc2c(c1NC(=O)Cc1ccc([N+](=O)[O-])cc1)CS(=O)(=O)C2,8,/,/,-3,-7,0,/,/
Cc1ccc(Nc2nc(N)c3ccccc3n2)cc1C,3,/,/,-1,3,26*,53*,37*
O=C(Cc1ccccc1)NCCn1ccc2ccccc21,19,0,5,-1,4,-4,/,/
CCCNC(=O)c1cc(S(=O)(=O)N2CCc3ccccc32)cn1C,1,/,/,3,-1,-6,/,/
O=C(CNC(=O)C1COc2ccccc2O1)Nc1ccc(F)c(F)c1 (configuration not stated),/,/,/,9,/,/,/,/
CCCn1cc(S(=O)(=O)c2ccccc2)c(=O)c2cc(OCC)ccc21,16,/,/,-4,1,-2,/,/
COc1cc(CC(=O)OCC(=O)NCc2ccco2)cc(OC)c1OC,/,/,/,-7,/,/,/,/
O=C(COc1ccc(CO)cc1Cl)Nc1ccc(F)cc1,55*,0,-7,-1,34,37*,39*,36*
COCCCNC(=O)c1cccn2c(=O)c3cc4ccccc4cc3nc12,/,0,-17,15,/,17*,26*,18*
Cc1noc(C)c1CSCC(=O)N(C)CC(=O)Nc1ccccc1C(F)(F)F,/,/,/,-7,/,/,/,/
COc1ccc(Cn2c(/C=C/c3ccccc3)nc3ccccc32)cc1,?,1,-12,-4,32,-2,/,/
CCOC(=O)[C@H]1[C@H]2COc3ccc(C)cc3[C@@H]2N2C(=O)CN(C)C(=O)[C@@]12C,/,/,/,-5,/,/,/,/
CCN1C[C@@H]2[C@@H]3C(=O)N(C)C(=O)[C@@H]3[C@](Cc3ccccc3)(C1=O)N2C(=O)c1ccc(Br)cc1,/,/,/,1,/,/,/,/
O=C(O)c1ccc(N/N=C/c2cc3ccccc3nc2Cl)cc1,-6,/,-15,3,-7,28*,6,-14
COc1ccc(N2CCN(C(=O)CSc3nnc4c(C)cc5cc(C)ccc5n34)CC2)cc1,14,0,-5,21,8,-4,/,/
SMILES,HSF1 activator,Hsp70 activator,Tb hexokinase,HKDC1 inh,HSF1 inhib,HSP90 inh,HSP90 confirm,luciferase ctr
CCOc1cc(/C=N/Nc2cccc(C(=O)O)c2)ccc1OC(=O)c1ccccc1,-8,0,-9,2,-5,37*,96*,32*
CCc1ccc2nc(N(CCN(C)C)C(=O)c3ccc4ncsc4c3)sc2c1,0,/,/,0,5,28*,23*,19*
CN(C)S(=O)(=O)c1cccc(-c2cn3cc(Cl)ccc3n2)c1,/,0,-16,1,/,2,/,/
C[C@]12c3[nH]c4ccc(Cl)cc4c3CCN1C(=O)[C@@H](CC(=O)NCc1ccco1)C[C@@H]2C(=O)N1CCCCC1,/,/,/,4,/,/,/,/
Cc1cnc(C(=O)Nc2ccc3c(c2)CCC3)cn1,?,0,-6,-5,27,17*,27*,18*
c1ccc(NNC2=NCCS2)cc1,-7,/,/,-7,-6,19*,14,-15
CCc1ccc(/C=C2\SC(N3CCCC3)=NC2=O)cc1,-3,0,-32,2,-7,26*,12,12*
CN(C)c1ccc(-c2nc3ccccn3c2/N=C/c2ccc(Br)cc2)cc1,24,1,-8,-2,0,18*,35*,19*
Cc1cc(C(=O)CN2CCC(C)CC2)c(C)n1-c1ccccc1F,-79,0,0,-12,-73*,53*,58*,28*
N#CCc1ccc(NC(=O)/C=C/c2ccc([N+](=O)[O-])o2)cc1,-43,2,-16,5,-34,60*,9,-7
Cc1cc(-c2n[nH]c(=S)n2/N=C/C(Cl)=C/c2ccccc2)n[nH]1,50,0,-12,21,13,3,/,/
COc1ccccc1C(NC(C)=O)c1cc(Cl)c2cccnc2c1O (configuration not stated),-46,/,/,-22,-46,24*,14,-11
COc1cccc(/C=N/Nc2ncnc(N)c2[N+](=O)[O-])c1OC,-1,0,-37,-2,2,27*,80*,62*
O=C(Cn1cc(C(=O)c2ccco2)c2ccccc21)NC1CC1,2,0,-36,-5,0,25*,-9,-11
Cc1n[nH]c(=O)c2c(NC(=O)CSc3nncs3)oc(C)c12,3,/,/,-5,-4,/,/,/
CCOC(=O)CNC(=O)c1sc(NC(=O)c2cccc(F)c2)nc1C,-5,0,-36,-4,4,32*,32*,-23
NC(=O)CC(NC(=O)c1ccccc1)c1ccc(N2CCCCCCC2)c([N+](=O)[O-])c1 (configuration not stated),-23,/,/,-1,-1,-1,/,/
CCOC(=O)C(C)Sc1ncnc2c1nnn2-c1ccc(F)cc1 (configuration not stated),47,0,1,-5,31,-3,/,/
c1csc(CNc2ccc3c(c2)OCCO3)c1,/,-1,-1,3,/,31*,21*,15*
O=C(C1CCN(S(=O)(=O)c2ccc(Br)s2)CC1)N1CCCCC1,15,/,/,-2,2,-2,/,/
